Xi reactivation: activators of X-chromosome reactivation in mouse fibroblasts | XiGFP mouse fibroblasts, % GFP-positive cells imaging, 3 d; cells co-treated with 5-aza-dC sensitizer; scaled so ellipticine positive control = 100% | activation, % at 7.58 µM | hit rate 0.055% among 360,000;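 active means mean normalized replicate activation at least 10% and every replicate at or above 10%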;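 further: 0% = median of on-plate neutral control wells and 100% = ellipticine 6 µM median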
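System: XiGFP fibroblasts, SV40-immortalized. Medium: DMEM plus 5-aza-dC sensitizer. Doses: single point. Timing: 3 d treatment, 15 min room-temperature fixation. Control set: ellipticine 6 µM.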
ABHD5 PLIN5 PPI: inhibitors of human ABHD5-perilipin-5 interaction | Split G. princeps luciferase complementation, luminescence, 4 h | inhibition, % at 4 µM | hit rate 0.78% among 360,000;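 active means inhibition above the mean inhibition across every tested compound plus 3 SD, cut at about 22% in these data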;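 further: 0% = DMSO only wells and the 100% control is not disclosed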
Rpn11 block: inhibitors of human proteasome Rpn11. O00487. human 26S proteasome, Ub4-pepOG fluorescence polarization; 20S core pre-blocked with epoxomicin. inhibition, % at 20 µM. hit rate 0.59% among 360,000. AID 588493;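 active means inhibition at 20 µM, scaled to each plate's controls, above about 33%, limit read from the data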
Target sequence (O00487 whole entry, looked up): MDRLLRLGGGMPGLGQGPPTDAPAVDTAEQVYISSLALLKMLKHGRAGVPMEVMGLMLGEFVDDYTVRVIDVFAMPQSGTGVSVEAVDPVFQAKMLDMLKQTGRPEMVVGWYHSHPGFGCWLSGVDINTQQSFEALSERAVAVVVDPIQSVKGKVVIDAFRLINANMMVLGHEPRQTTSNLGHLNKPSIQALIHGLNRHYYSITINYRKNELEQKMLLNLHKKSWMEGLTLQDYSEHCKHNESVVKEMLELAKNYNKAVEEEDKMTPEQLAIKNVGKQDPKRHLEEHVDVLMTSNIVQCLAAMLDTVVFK
Rin1-Abl PPI inh: inhibitors of human Rin1-Abl protein interaction. P00519+Q13671. TR-FRET Rin1/Abl binding, biochemical. inhibition, % at 7.35 µM. hit rate 0.4% among 360,000; in the data active means inhibition above about 5%, passing the limit was not always enough
NadD block: NadD (S. aureus) enzyme inhibition; purified NadD enzyme, colorimetric absorbance read-out; inhibition, % at 20 µM; hit rate 0.78% among 360,000; in the data active means inhibition above about 26%
Rpn11 inh conf: confirmation of human proteasome Rpn11 inhibitors. inhibition, % at 20 µM. purified human 26S proteasome, Ub4-pepOG fluorescence polarization; proteasome pretreated with epoxomicin. shares compounds with Rpn11 block. hit rate 29% among 1,900
MMP-2 counter: blocks human MMP-2, flagging nonselective RPN11 hits; shares compounds with Rpn11 block; hit rate 4% among 1,900; inhibition, % at 20 µM; AID 602330; recombinant MMP-2, FRET peptide cleavage fluorescence;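 further: human MMP-2 activated beforehand with APMA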
Thrombin FP: counter-screen for RPN11 inhibitors: inhibition of bovine thrombin; shares compounds with Rpn11 block; bovine thrombin cleavage of Ub4-pepOG, fluorescence polarization; inhibition, % at 20 µM; hit rate 13% among 1,900;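 active means mean inhibition at least 40% at 20 µM, or signal 3 deviations below plate average, so some actives read negative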;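 further: plate controls were thrombin with DMSO for no effect and buffer wells lacking thrombin for full effect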
Numbers without * were called inactive; i = inactive; · = not tested or not shown; + = active, no number. Rows were chosen to be rich in hits. Some 1.9% of all compounds tested hit in one or more screens of this group. Unless noted, no stated cut-off is given here; in the data, active means inhibition above about 40%; inactive means the rest.

SMILES	Xi reactivation	ABHD5 PLIN5 PPI	Rpn11 block	Rin1-Abl PPI inh	NadD block	Rpn11 inh conf	MMP-2 counter	Thrombin FP
Nc1c(-c2ccccc2)c(CSc2nc3ccccc3[nH]2)nn1-c1cccc(Cl)c1	0.7	10.9	63.1*	-3.6	26.2	42.4*	25.0	18.0
CN1C(=O)c2cc(NC(=O)c3cncs3)ccc2OC[C@H]2O[C@@H](CC(=O)NCC3CC3)CC[C@@H]21	0.3	·	·	·	·	·	·	·
CNC(=O)C[C@H]1CC[C@H]2[C@@H](COC[C@H](O)CN2Cc2ccc(Cl)c(Cl)c2)O1	-0.1	·	·	·	·	·	·	·
CCC(=O)Nc1ccc2c(c1)OC[C@H](C)N(Cc1cccnc1)C[C@H](C)[C@H](OC)CN(C)C2=O	0.0	·	·	·	·	·	·	·
C[C@@H]1CN([C@H](C)CO)C(=O)c2cc(NC(=O)Nc3ccc(F)cc3)ccc2O[C@@H]1CN(C)Cc1ccccc1	0.0	·	·	·	·	·	·	·
CC(C)NC(=O)Nc1ccc2c(c1)C(=O)N([C@@H](C)CO)C[C@@H](C)[C@@H](CN(C)CC1CCCCC1)OCCCC[C@H](C)O2	0.2	·	·	·	·	·	·	·
COc1ccc(-c2csc(NCCc3nc4cc(Cl)c(N5CCCCC5)cc4n3CCOCCO)n2)cc1	0.0	9.8	42.0*	1.3	-1.4	7.3	4.7	0.5
Cc1ccc(NC(=O)c2ccccc2)cc1	·	5.6	7.1	3.4	-1.8	·	·	·
C#CCOCCOCCOCCNc1nc(N2CCN(C(=O)[C@H](Cc3cc4ccccc4[nH]3)n3cc([C@@H](N)CC(C)C)nn3)CC2)nc(N2CCN(C(=O)[C@H](Cc3cc4ccccc4[nH]3)n3cc([C@@H](N)CC(C)C)nn3)CC2)n1	·	50.8*	68.1*	2.8	69.6*	33.1	1.4	-4.7
N#Cc1ccc(Oc2nc(C(N)=O)cc(-c3ccccc3)n2)cc1	·	0.4	-4.2	0.5	-0.5	·	·	·
Cc1ccc2cc(C(c3nnnn3Cc3ccccc3)N3CCc4ccccc43)c(=O)[nH]c2c1 (stereo not drawn)	·	-8.5	7.6	0.0	17.3	·	·	·
Cc1cc(C)n(CC(O)Cn2c3ccccc3c3ccccc32)c(=O)n1 (stereo not drawn)	·	-2.6	47.5*	-0.5	10.5	-0.4	-0.4	-3.9
C[C@H](CO)N1C[C@H](C)[C@@H](CN(C)S(C)(=O)=O)Oc2c(NC(=O)CCC(F)(F)F)cccc2C1=O	0.3	·	·	·	·	·	·	·
COc1ccc(S(=O)(=O)N2CC(O)CC2C(=O)OCc2nc3sc(C)c(C)c3c(=O)[nH]2)cc1 (stereo not drawn)	-0.2	5.5	46.6*	2.7	5.3	22.4	-16.9	10.5
CN(C)CCCNc1nc2cc(-c3ccc4c(ccn4C)c3)sc2c(=O)n1C	0.0	11.0	38.9*	-13.1	19.1	17.8	6.9	-15.0
CCN(CC(=O)Nc1c(F)cccc1F)C(=O)CCc1nc2sc3c(c2c(=O)[nH]1)CCCC3	0.0	0.8	68.4*	2.9	7.0	64.0*	-3.0	40.9*
O=C(NCC[C@H]1CC[C@@H](NS(=O)(=O)Cc2ccccc2)[C@H](CO)O1)C1CCC1	-0.3	·	·	·	·	·	·	·
COc1cc(/C=C2\N=C3CCCCCN3C2=O)ccc1O	·	-6.5	152.0*	-4.7	3.5	88.3*	-26.6	67.0*
CCC(C)NCCOCCOc1ccc(Cl)c(C)c1C (stereo not drawn)	0.7	18.8	2.1	-0.2	-5.1	·	·	·
CCOC(=O)c1c(CSC(=N)N)n(C)c2cc(Br)c(OC(C)=O)cc12	0.1	17.5	-2.5	0.3	-8.3	·	·	·
CSc1nnc(-c2ccncc2)n1/N=C/c1cn(-c2ccccc2)nc1-c1ccc(Cl)cc1	0.1	8.4	-9.8	-0.4	3.3	·	·	·
COc1ccc(/C=C/C(=O)Nc2ccc(OC)cc2[N+](=O)[O-])cc1	0.1	-0.9	44.5*	-3.4	-4.7	39.2	-20.2	14.2
Cc1ccc(S(=O)(=O)N[C@@H]2CC[C@@H](CCNC(=O)c3ccc4c(c3)OCO4)O[C@H]2CO)cc1	0.4	·	·	·	·	·	·	·
CN(C)CCCNC(=O)C[C@@H]1C=C[C@@H](NS(=O)(=O)c2ccc(F)cc2)[C@H](CO)O1	0.5	·	·	·	·	·	·	·
Cc1ccc(CNC(=O)c2ccc(N3CCC4(CC3)CC(c3ccccc3)=NO4)c(NC(=O)c3cccc(C)c3)c2)cc1	0.0	-3.1	-3.0	0.0	7.6	·	·	·
SMILES	Xi reactivation	ABHD5 PLIN5 PPI	Rpn11 block	Rin1-Abl PPI inh	NadD block	Rpn11 inh conf	MMP-2 counter	Thrombin FP
COc1cccc(CNC(=O)c2ccc(NC3=NC4CS(=O)(=O)CC4S3)cc2)c1 (stereo not drawn)	0.1	3.8	-2.5	-1.6	-0.4	·	·	·
O=C(O)C(c1ccccc1)N1C(=O)/C(=C\c2ccc(O)c(O)c2)SC1=S (stereo not drawn)	0.4	-2.3	85.0*	0.8	-3.1	61.0*	31.1	47.5*
COc1ccc2c3c(n(C)c2c1)[C@H](CO)N(C(=O)C1CC1)CC31CCN(C)CC1	0.1	·	·	·	·	·	·	·
O=C(NNC(=O)NC1CCCCC1)NC1CCCCC1	0.3	-0.1	-5.5	3.2	-3.7	·	·	·
CN(C)c1ccc(/C=C(/NC(=O)c2ccccc2)C(=O)N2CCCC2)cc1	-0.1	-1.6	63.5*	-0.8	6.8	0.0	29.1	-3.6
Cc1ccc(C(=O)O)cc1NC(=S)NC(=O)c1ccc(-c2ccc(Cl)cc2)o1	0.2	-0.6	48.5*	-1.6	14.6	13.2	44.9*	-22.8
CSc1ccc(/C=C/C(=O)c2c(O)cc(C)oc2=O)cc1	0.0	7.4	53.4*	-1.4	2.4	70.3*	-11.1	131.1*
CN(C)C(=O)C[C@@H]1CC[C@H](NC(=O)Nc2cccc(F)c2)[C@@H](CO)O1	0.0	·	·	·	·	·	·	·
CCC(C)Sc1cc(-c2nc3cc(C)ccn3c2NC2CCCCC2)ccc1OC (stereo not drawn)	0.9	-10.1	85.2*	2.4	8.5	8.5	-29.4	0.4
C[C@@H]1CN([C@@H](C)CO)C(=O)c2cccc(NS(=O)(=O)c3ccc(F)cc3)c2O[C@@H]1CN(C)S(=O)(=O)c1ccccc1	0.5	·	·	·	·	·	·	·
O=C(NNC(=O)c1cc(-c2ccccc2)nc2ccccc12)c1csc(N2CCOCC2)n1	-0.1	14.8	16.0	-2.1	16.3	·	·	·
CC(=O)Cc1nsc(NC(=O)c2ccc(-c3ccc(Cl)cc3Cl)o2)n1	·	3.5	-1.4	-0.6	-3.0	·	·	·
COc1cc(/C=C2\SC(=Nc3ccccc3OC)NC2=O)ccc1O	0.0	-11.1	74.0*	-2.8	5.2	47.4*	13.8	51.1*
CC(C)N1CCc2c(sc(NC(=O)c3cc4cc([N+](=O)[O-])ccc4s3)c2C(N)=O)C1	64.6*	-0.4	66.2*	-1.3	11.7	22.2	14.7	-10.8
O=C(Nc1ccc2c(c1)[C@@H]1C[C@H](CC(=O)N3CCOCC3)O[C@@H](CO)[C@@H]1O2)NC1CCCCC1	0.0	·	·	·	·	·	·	·
NS(=O)(=O)c1ccc2nc(NC(=O)Nc3ccc(F)cc3)sc2c1	-0.1	-1.9	66.8*	-0.5	-3.5	33.0	1.3	22.7
CNC[C@H]1Oc2cc(C#CC3(O)CCCC3)ccc2S(=O)(=O)N([C@H](C)CO)C[C@H]1C	-0.1	·	·	·	·	·	·	·

High-throughput results as filed in PubChem.
